Among the data in ChEMBL document CHEMBL4346653, “A2B Adenosine Receptor Antagonists with Picomolar Potency” (J Med Chem, 2019) are Ki, Ratio Ki and inhibition values, retold here.

The target of test [1] is T1, Adenosine receptor A2b (Homo sapiens, UniProt P29275).
T1 sequence (P29275 whole entry): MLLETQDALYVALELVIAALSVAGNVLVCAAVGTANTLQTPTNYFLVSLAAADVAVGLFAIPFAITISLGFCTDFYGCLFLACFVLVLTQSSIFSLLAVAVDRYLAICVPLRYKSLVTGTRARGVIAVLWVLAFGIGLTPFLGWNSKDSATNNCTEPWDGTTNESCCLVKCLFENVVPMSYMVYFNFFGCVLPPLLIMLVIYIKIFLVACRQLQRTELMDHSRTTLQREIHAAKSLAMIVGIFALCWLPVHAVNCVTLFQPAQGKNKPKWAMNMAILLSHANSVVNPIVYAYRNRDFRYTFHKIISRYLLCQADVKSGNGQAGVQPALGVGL
In words: Displacement of [3H]PSB-603 from recombinant human A2B adenosine receptor expressed in CHO cell membranes measured after 75 mins in presence of adenosine deaminase by liquid scintillation counting method. Summed up: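 Competition binding on membranes of cells recombinantly expressing the human receptor (CHO or HEK cells), with tritiated radioligand per subtype: [3H]PSB-603 for A2B, [3H]MSX-2 for A2A, [3H]CCPA for A1, [3H]PSB-11 for A3. Ki ± SEM from n = 3, some from extrapolated curves. Weak binders are reported as % inhibition of radioligand binding at 1 μM.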

For test [2], the target named is T2, Adenosine receptor A3 (Mus musculus, UniProt Q61618).
T2 sequence (Q61618 whole entry): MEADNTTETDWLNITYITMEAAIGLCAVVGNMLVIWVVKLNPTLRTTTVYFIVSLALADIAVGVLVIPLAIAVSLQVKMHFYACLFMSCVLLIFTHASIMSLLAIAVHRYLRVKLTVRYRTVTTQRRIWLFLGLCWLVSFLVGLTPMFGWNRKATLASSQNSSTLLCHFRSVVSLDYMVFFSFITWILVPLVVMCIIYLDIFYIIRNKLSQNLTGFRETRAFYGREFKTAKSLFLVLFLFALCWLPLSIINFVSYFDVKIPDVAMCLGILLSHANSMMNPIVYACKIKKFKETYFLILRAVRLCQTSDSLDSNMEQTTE
In words: Displacement of [3H]NECA from recombinant mouse A3 adenosine receptor expressed in CHO cell membranes measured after 180 mins in presence of adenosine deaminase by liquid scintillation counting method.

Test [3] is filed under the species Homo sapiens. In words: Selectivity index, ratio of Ki for displacement of [3H]CCPA from recombinant human A1 adenosine receptor expressed in CHO cell membranes to Ki for displacement of [3H]PSB-603 from recombinant human A2B adenosine receptor expressed in CHO cell membranes.
For test [4], the target named is T3, Adenosine receptor A3 (Mus musculus) (UniProt Q61618).
T3 sequence (whole entry): T2 sequence (Q61618 whole entry)
In words: Displacement of [3H]NECA from recombinant mouse A3 adenosine receptor expressed in CHO cell membranes at 1 uM measured after 180 mins in presence of adenosine deaminase by liquid scintillation counting method relative to control.

For test [5], the species on record is Mus musculus. Put plainly: Selectivity ratio of Ki for displacement of [3H]NECA from recombinant mouse A3 adenosine receptor expressed in CHO cell membranes to Ki for displacement of [3H]PSB-603 from recombinant mouse A2B adenosine receptor expressed in CHO cell membranes.
Test [6] in a line: Selectivity ratio of Ki for displacement of [3H]PSB-603 from recombinant mouse A2B adenosine receptor expressed in CHO cell membranes to Ki for displacement of [3H]PSB-603 from recombinant human A2B adenosine receptor expressed in CHO cell membranes.
In test [7] the target is T4, Adenosine receptor A1 (Mus musculus) (UniProt Q60612).
T4 sequence (whole entry): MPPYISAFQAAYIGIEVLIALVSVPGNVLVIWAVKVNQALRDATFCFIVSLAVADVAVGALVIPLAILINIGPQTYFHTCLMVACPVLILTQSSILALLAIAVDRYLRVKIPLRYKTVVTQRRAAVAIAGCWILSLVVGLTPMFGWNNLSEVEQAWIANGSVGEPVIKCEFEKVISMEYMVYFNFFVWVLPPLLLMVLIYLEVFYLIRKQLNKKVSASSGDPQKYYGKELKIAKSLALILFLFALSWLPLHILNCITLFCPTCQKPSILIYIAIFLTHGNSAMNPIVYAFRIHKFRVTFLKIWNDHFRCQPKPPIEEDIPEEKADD
Put plainly: Displacement of [3H]CCPA from recombinant mouse A1 adenosine receptor expressed in CHO cell membranes at 1 uM measured after 90 mins in presence of adenosine deaminase by liquid scintillation counting method relative to control.

For test [8], the species on record is Mus musculus. In words: Selectivity ratio of Ki for displacement of [3H]CCPA from recombinant mouse A1 adenosine receptor expressed in CHO cell membranes to Ki for displacement of [3H]PSB-603 from recombinant mouse A2B adenosine receptor expressed in CHO cell membranes.

Regarding `CCCn1c(=O)c2[nH]c(-c3ccc(S(=O)(=O)N4CCN(c5ccc(Cl)cc5)CC4)cc3)nc2n(C)c1=O`, the Ki in test [1] is 1.91 nM; in test [2] it was over 1000 nM. Also, the Ratio Ki is over 520 in test [3], 180 in test [5] and 1.5 to 6 in test [6]. The inhibition in test [4] was -0.833%.
Consider `CCCn1c(=O)[nH]c2nc(-c3ccc(S(=O)(=O)N4CCN(c5ccc(Br)cc5)CC4)cc3)[nH]c2c1=O`, for which the values for the Ki in test [1] and in test [2] were 0.0835 nM and over 1000 nM, respectively. For the same compound, the Ratio Ki in test [3] was over 12000; in test [5], over 7630; in test [8], over 7630. For the same compound, the inhibition in test [7] worked out at 29%; in test [4], 8%.
As for `CCCn1c(=O)[nH]c2nc(-c3ccc(S(=O)(=O)N4CCN(c5cccc(F)c5)CC4)cc3)[nH]c2c1=O`, the Ki is 0.632 nM in test [1] and over 1000 nM in test [2]. Moreover, the figures for the Ratio Ki in test [3], in test [8] and in test [6] were over 1580, over 320 and 1.5 to 6, respectively. The figures for the inhibition in test [7] and in test [4] were 46% and -2%, respectively.
